Data reported in ChEMBL document CHEMBL1137710, “Synthesis and in vitro antitumor activity of new quinoxaline derivatives” (2009).

Tests used:
Assay type in all cases: functional
CCRF-CEM = experiment: Growth inhibition of human CCRF-CEM cells after 48 hrs by sulforhodamine B assay; details: for TGI: read-out: pTGI (converted)
How it was run: (§1)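 NCI 60-human-tumor-cell-line panel, with compounds tested over a 5-log dose range. Values are taken from dose-response curves as log10 molar concentrations: GI50 is 50% net growth inhibition, TGI is total growth inhibition, and LC50 is 50% net cell death.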

SR = experiment: Growth inhibition of human SR cells after 48 hrs by sulforhodamine B assay
How it was run: (§2)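 Run in the NCI 60-human-tumour-cell-line panel, tested over a 5-log dose range. Dose–response curves gave three values per cell line, each as a log10 molar concentration: GI50 (50% inhibition of net cell growth), TGI (total inhibition of net growth) and LC50 (50% net cell death). The mean graph midpoint is the arithmetic mean over all lines, with insensitive lines entered at the highest concentration tested.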

MOLT-4 = experiment: Growth inhibition of human MOLT4 cells after 48 hrs by sulforhodamine B assay; details: MOLT-4, 48 h; for TGI: read-out: pTGI (converted); how it was run: as §1
A549 = experiment: Growth inhibition of human A549 cells after 48 hrs by sulforhodamine B assay; details: A549, 48 h; for TGI: read-out: pTGI (converted); how it was run: as §1
NCI-H226 = experiment: Growth inhibition of human NCI-H226 cells after 48 hrs by sulforhodamine B assay; details: NCI-H226, 48 h; for TGI: read-out: pTGI (converted); how it was run: as §1
NCI-H23 = experiment: Growth inhibition of human NCI-H23 cells after 48 hrs by sulforhodamine B assay; details: NCI-H23, 48 h; for TGI: read-out: pTGI (converted); how it was run: as §1
NCI-H460 = experiment: Growth inhibition of human NCI-H460 cells after 48 hrs by sulforhodamine B assay; details: NCI-H460, 48 h; for TGI: read-out: pTGI (converted); how it was run: as §1
COLO 205 = experiment: Growth inhibition of human COLO205 cells after 48 hrs by sulforhodamine B assay; details: COLO 205, 48 h; for TGI: read-out: pTGI (converted); how it was run: as §1
HCT-116 = experiment: Growth inhibition of human HCT116 cells after 48 hrs by sulforhodamine B assay; details: HCT-116, 48 h; for TGI: read-out: pTGI (converted); how it was run: as §1
KM12 = experiment: Growth inhibition of human KM12 cells after 48 hrs by sulforhodamine B assay; details: KM12, 48 h; for TGI: read-out: pTGI (converted); how it was run: as §1
SF-295 = experiment: Growth inhibition of human SF295 cells after 48 hrs by sulforhodamine B assay; details: SF-295, 48 h; for TGI: read-out: pTGI (converted); how it was run: as §1
SF-539 = experiment: Growth inhibition of human SF539 cells after 48 hrs by sulforhodamine B assay; details: SF-539, 48 h; for TGI: read-out: pTGI (converted); how it was run: as §1
Malme-3M = experiment: Growth inhibition of human MALME-3M cells after 48 hrs by sulforhodamine B assay; details: for CC50: read-out: pLC50 (the source's name) (converted); for TGI: read-out: pTGI (converted); how it was run: as §1
SK-MEL-2 = experiment: Growth inhibition of human SK-MEL-2 cells after 48 hrs by sulforhodamine B assay; details: SK-MEL-2, 48 h; for CC50: read-out: pLC50 (the source's name) (converted); for TGI: read-out: pTGI (converted); how it was run: as §1
SK-MEL-5 = experiment: Growth inhibition of human SK-MEL-5 cells after 48 hrs by sulforhodamine B assay; details: SK-MEL-5, 48 h; for CC50: read-out: pLC50 (the source's name) (converted); for TGI: read-out: pTGI (converted); how it was run: as §1
UACC-257 = experiment: Growth inhibition of human UACC257 cells after 48 hrs by sulforhodamine B assay; details: UACC-257, 48 h; for CC50: read-out: pLC50 (the source's name) (converted); for TGI: read-out: pTGI (converted); how it was run: as §2
OVCAR-5 = experiment: Growth inhibition of human OVCAR5 cells after 48 hrs by sulforhodamine B assay; details: OVCAR-5, 48 h; for CC50: read-out: pLC50 (the source's name) (converted); for TGI: read-out: pTGI (converted); how it was run: as §1
SK-OV-3 = experiment: Growth inhibition of human SKOV3 cells after 48 hrs by sulforhodamine B assay; details: SK-OV-3, 48 h; for CC50: read-out: pLC50 (the source's name) (converted); for TGI: read-out: pTGI (converted); how it was run: as §1
A498 = experiment: Growth inhibition of human A498 cells after 48 hrs by sulforhodamine B assay; details: A498, 48 h; for CC50: read-out: pLC50 (the source's name) (converted); for TGI: read-out: pTGI (converted); how it was run: as §1
ACHN = experiment: Growth inhibition of human ACHN cells after 48 hrs by sulforhodamine B assay
RXF 393 = experiment: Growth inhibition of human RXF393 cells after 48 hrs by sulforhodamine B assay; details: RXF 393, 48 h; for CC50: read-out: pLC50 (the source's name) (converted); for TGI: read-out: pTGI (converted); how it was run: as §1
SN12C = experiment: Growth inhibition of human SN12C cells after 48 hrs by sulforhodamine B assay; details: for CC50: read-out: pLC50 (the source's name) (converted); for TGI: read-out: pTGI (converted); how it was run: as §2
TK-10 = experiment: Growth inhibition of human TK10 cells after 48 hrs by sulforhodamine B assay; details: TK-10, 48 h; for CC50: read-out: pLC50 (the source's name) (converted); for TGI: read-out: pTGI (converted); how it was run: as §2
DU-145 = experiment: Growth inhibition of human DU145 cells after 48 hrs by sulforhodamine B assay; details: DU-145, 48 h; for CC50: read-out: pLC50 (the source's name) (converted); for TGI: read-out: pTGI (converted); how it was run: as §1
MDA-MB-231 = experiment: Growth inhibition of human MDA-MB-231 cells after 48 hrs by sulforhodamine B assay; details: MDA-MB-231, 48 h; for CC50: read-out: pLC50 (the source's name) (converted); for TGI: read-out: pTGI (converted); how it was run: as §1
T47D = experiment: Growth inhibition of human T47D cells after 48 hrs by sulforhodamine B assay; details: for CC50: read-out: pLC50 (the source's name) (converted); for TGI: read-out: pTGI (converted); how it was run: as §2

Nc1cc(N)c2nc(-c3ccccc3)c(Sc3ccc(Cl)c(Cl)c3)nc2c1
GI50 (CCRF-CEM): 2.51 µM
LC50 (CCRF-CEM): > 100 µM
TGI (CCRF-CEM): > 100 µM
GI50 (SR): 4.68 µM
LC50 (concentration giving 50% net cell death) (SR): > 100 µM
TGI (SR; read-out: pTGI (converted)): 35.5 µM
GI50 (MOLT-4): 4.07 µM
LC50 (MOLT-4): > 100 µM
TGI (MOLT-4): > 100 µM
GI50 (A549): 13.5 µM
LC50 (A549): > 100 µM
TGI (A549): 52.5 µM
GI50 (NCI-H226): 3.02 µM
LC50 (NCI-H226): > 100 µM
TGI (NCI-H226): 9.12 µM
GI50 (NCI-H23): 12.6 µM
LC50 (50% net cell kill concentration) (NCI-H23): 95.5 µM
TGI (NCI-H23): 34.7 µM
GI50 (NCI-H460): 10.5 µM
LC50 (50% net cell kill) (NCI-H460): > 100 µM
TGI (NCI-H460): 33.9 µM
GI50 (COLO 205): 10.7 µM
LC50 (50% net cell kill) (COLO 205): > 100 µM
TGI (COLO 205): 33.9 µM
GI50 (HCT-116): 9.33 µM
LC50 (concentration causing 50% net cell death) (HCT-116): > 100 µM
TGI (HCT-116): 47.9 µM
GI50 (KM12): 11.2 µM
LC50 (50% net cell kill) (KM12): > 100 µM
TGI (KM12): > 100 µM
GI50 (SF-295): 17.8 µM
LC50 (50% net cell kill) (SF-295): > 100 µM
TGI (SF-295): 60.3 µM
GI50 (SF-539): 14.5 µM
LC50 (SF-539): > 100 µM
TGI (SF-539): 41.7 µM
GI50 (Malme-3M): 19.5 µM
CC50 (Malme-3M): > 100 µM
TGI (Malme-3M): 50.1 µM
GI50 (SK-MEL-2): 6.17 µM
CC50 (SK-MEL-2): > 100 µM
TGI (SK-MEL-2): 30.9 µM
GI50 (SK-MEL-5): 21.4 µM
CC50 (SK-MEL-5): > 100 µM
TGI (SK-MEL-5): 95.5 µM
GI50 (UACC-257): 17.8 µM
CC50 (UACC-257): > 100 µM
TGI (UACC-257): 58.9 µM
GI50 (OVCAR-5): 38.9 µM
CC50 (OVCAR-5): 91.2 µM
TGI (OVCAR-5): 58.9 µM
GI50 (SK-OV-3): 14.8 µM
CC50 (SK-OV-3): > 100 µM
TGI (SK-OV-3): 39.8 µM
GI50 (A498): 17 µM
CC50 (A498): 57.5 µM
TGI (A498): 30.9 µM
GI50 (ACHN): 1.7 µM
CC50 (ACHN; read-out: pLC50 (the source's name) (converted)): 5.62 µM
TGI (ACHN; read-out: pTGI (converted)): 3.09 µM
GI50 (RXF 393): 12.3 µM
CC50 (RXF 393): 60.3 µM
TGI (RXF 393): 26.9 µM
GI50 (SN12C): 7.59 µM
CC50 (SN12C): 64.6 µM
TGI (SN12C): 23.4 µM
GI50 (TK-10): 5.89 µM
CC50 (TK-10): 53.7 µM
TGI (TK-10): 20 µM
GI50 (DU-145): 1.51 µM
CC50 (DU-145): 9.77 µM
TGI (DU-145): 3.8 µM
GI50 (MDA-MB-231): 16.6 µM
CC50 (MDA-MB-231): > 100 µM
TGI (MDA-MB-231): 53.7 µM
GI50 (T47D): 13.2 µM
CC50 (T47D): > 100 µM
TGI (T47D): > 100 µM

COc1ccc(Sc2nc3cc(N)cc(N)c3nc2-c2ccccc2)cc1
GI50 (CCRF-CEM): 2.29 µM
LC50 (CCRF-CEM): > 100 µM
TGI (CCRF-CEM): 8.32 µM
GI50 (MOLT-4): 4.17 µM
LC50 (MOLT-4): > 100 µM
TGI (MOLT-4): > 100 µM
GI50 (A549): 42.7 µM
LC50 (A549): > 100 µM
TGI (A549): > 100 µM
LC50 (NCI-H226): > 100 µM
TGI (NCI-H226): > 100 µM
GI50 (NCI-H23): > 100 µM
LC50 (50% net cell kill concentration) (NCI-H23): > 100 µM
TGI (NCI-H23): > 100 µM
GI50 (NCI-H460): 20 µM
LC50 (50% net cell kill) (NCI-H460): > 100 µM
TGI (NCI-H460): > 100 µM
GI50 (COLO 205): 19.5 µM
LC50 (50% net cell kill) (COLO 205): > 100 µM
TGI (COLO 205): > 100 µM
GI50 (HCT-116): 14.8 µM
LC50 (concentration causing 50% net cell death) (HCT-116): > 100 µM
TGI (HCT-116): > 100 µM
GI50 (KM12): 28.2 µM
LC50 (50% net cell kill) (KM12): > 100 µM
TGI (KM12): > 100 µM
GI50 (SF-295): > 100 µM
LC50 (50% net cell kill) (SF-295): > 100 µM
TGI (SF-295): > 100 µM
GI50 (SF-539): 10 µM
LC50 (SF-539): > 100 µM
TGI (SF-539): > 100 µM
GI50 (Malme-3M): 33.1 µM
CC50 (Malme-3M): > 100 µM
TGI (Malme-3M): 95.5 µM
CC50 (SK-MEL-2): > 100 µM
TGI (SK-MEL-2): > 100 µM
GI50 (SK-MEL-5): 24 µM
CC50 (SK-MEL-5): > 100 µM
TGI (SK-MEL-5): > 100 µM
GI50 (UACC-257): 43.7 µM
CC50 (UACC-257): > 100 µM
TGI (UACC-257): > 100 µM
GI50 (OVCAR-5): > 100 µM
CC50 (OVCAR-5): > 100 µM
TGI (OVCAR-5): > 100 µM
GI50 (SK-OV-3): 33.1 µM
CC50 (SK-OV-3): > 100 µM
TGI (SK-OV-3): > 100 µM
GI50 (A498): 17.4 µM
CC50 (A498): 60.3 µM
TGI (A498): 32.4 µM
GI50 (RXF 393): 3.09 µM
CC50 (RXF 393): > 100 µM
TGI (RXF 393): 17 µM
GI50 (SN12C): 6.03 µM
CC50 (SN12C): 87.1 µM
TGI (SN12C): 24 µM
GI50 (TK-10): 12.9 µM
CC50 (TK-10): 72.4 µM
TGI (TK-10): 30.2 µM
GI50 (DU-145): 16.2 µM
CC50 (DU-145): 69.2 µM
TGI (DU-145): 33.1 µM
GI50 (MDA-MB-231): > 100 µM
CC50 (MDA-MB-231): > 100 µM
TGI (MDA-MB-231): > 100 µM
GI50 (T47D): > 100 µM
CC50 (T47D): > 100 µM
TGI (T47D): > 100 µM
